Measurements gathered from unrelated publications.
Target: Serine/threonine-protein kinase D2 (PRKD2, Homo sapiens, UniProt Q9BZL6)
Sequence (Q9BZL6 1-878, as in one of the studies): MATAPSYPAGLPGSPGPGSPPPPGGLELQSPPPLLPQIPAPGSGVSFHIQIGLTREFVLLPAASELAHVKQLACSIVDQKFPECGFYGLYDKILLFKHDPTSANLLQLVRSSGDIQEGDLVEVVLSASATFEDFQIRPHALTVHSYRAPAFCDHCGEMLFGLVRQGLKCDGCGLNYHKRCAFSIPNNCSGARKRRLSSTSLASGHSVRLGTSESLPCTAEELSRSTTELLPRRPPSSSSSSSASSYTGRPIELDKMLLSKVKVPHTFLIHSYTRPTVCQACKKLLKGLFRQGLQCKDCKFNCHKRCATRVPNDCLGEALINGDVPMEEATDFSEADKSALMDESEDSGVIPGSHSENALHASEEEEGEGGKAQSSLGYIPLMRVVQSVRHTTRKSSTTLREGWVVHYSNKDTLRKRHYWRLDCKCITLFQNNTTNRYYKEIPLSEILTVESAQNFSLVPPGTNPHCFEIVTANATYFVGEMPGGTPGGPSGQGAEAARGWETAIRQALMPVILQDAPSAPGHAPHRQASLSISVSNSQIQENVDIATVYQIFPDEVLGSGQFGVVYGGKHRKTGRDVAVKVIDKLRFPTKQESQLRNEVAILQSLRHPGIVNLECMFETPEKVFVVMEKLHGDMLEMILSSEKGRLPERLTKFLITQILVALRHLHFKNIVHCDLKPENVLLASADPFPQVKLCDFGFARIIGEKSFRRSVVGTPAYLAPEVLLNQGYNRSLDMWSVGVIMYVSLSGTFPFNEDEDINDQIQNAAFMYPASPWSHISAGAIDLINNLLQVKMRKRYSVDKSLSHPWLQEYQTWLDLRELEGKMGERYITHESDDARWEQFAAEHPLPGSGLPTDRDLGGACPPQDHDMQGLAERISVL

For `COc1ncc2cc3ccccc3nc2c1C#N`, the remaining binding was 93% (cell-free assay; competition with immobilised ligand; 5 µM).
With `CC1CCCN1c1nccc(-c2cnn3ncccc23)n1` (stereo not shown) the remaining binding was 85% (binding; 1 µM).
`CCCCN(CCCC)C(=O)CN1C[C@@H](c2cc(OC)c3c(c2)OCO3)[C@H](C(=O)O)[C@H]1CC(C)(C)CCC` has a remaining binding of 90.6% (cell-free assay; competition with immobilised ligand; 1 µM).
For `Cc1cnc(Nc2ccc(C(=O)N3CCC(N4CCCC4)CC3)cc2)nc1-c1cc2ccccc2s1`, the remaining binding was 47% (binding; competition with immobilised ligand; 1 µM).
`c1cnn2ncc(-c3ccnc(N4CCC45COC5)n3)c2c1` gave a remaining binding of 89% (binding; 1 µM).
With `O=C(NCCCC1CCCCC1)c1ccc(CNC(=O)c2cnn(-c3ccccc3)c2C(F)(F)F)cc1` the remaining binding was 100% (cell-free assay; competition with immobilised ligand; 0.1 µM).
With `FC(F)(F)Oc1cccc(-c2cnc3ccc(-c4ccncc4)nn23)c1` the remaining binding was 99% (cell-free assay; competition with immobilised ligand; 5 µM).
For `C[C@@H]1CCN(c2nccc(-c3cnn4ncccc34)n2)C1`, the remaining binding was 83% (binding; 1 µM).
For `Cc1nc(N2CC[C@@H](O)C2)ncc1-c1cc(C(F)(F)F)cc2[nH]ncc12`, the remaining binding was 79% (binding; competition with immobilised ligand; 1 µM).
`COc1cnc(Nc2cccc(S(N)(=O)=O)c2)nc1N1CCN(c2ccccc2)C(=O)C1` gave a remaining binding of 100% (binding; competition with immobilised ligand; 1 µM).
`O=C(c1ccc(Nc2nccc(-c3cc4ccccc4s3)n2)cc1)N1CCC(N2CCCC2)CC1` gave a remaining binding of 48% (binding; competition with immobilised ligand; 1 µM).
`CC1=C(C#N)[C@@H](c2ccc3[nH]nc(C)c3c2)C(C#N)=C(c2ccc(Cl)cc2)N1` gave a remaining binding of 100% (cell-free assay; competition with immobilised ligand; 1 µM).
`COc1cnc(Nc2cccc(S(N)(=O)=O)c2)nc1N1CCN(c2ccccc2)CC1` gave a remaining binding of 98% (binding; competition with immobilised ligand; 1 µM).
`C[C@@H](c1ccc(-n2cnc3c(N)ncnc32)cc1)N1CCc2nn(C)c(Cc3ccccc3)c2C1=O` gave a remaining binding of 99% (binding; competition with immobilised ligand; 0.1 µM).
With `O=C(NCCCN1CCOCC1)c1ccc(Nc2nccc(-c3cc4ccccc4s3)n2)cc1` the remaining binding was 36% (binding; competition with immobilised ligand; 1 µM).
`Nc1ncc2c(n1)-c1c([nH]c3ccc(C#CC4CC4)cc13)CCCC2` has a remaining binding of 87% (binding; competition with immobilised ligand; 1 µM).
With `Cc1cnn2ncc(-c3ccnc(N(C)C)n3)c2c1` the remaining binding was 100% (binding; 1 µM).
For `CNCc1ccccc1-c1csc([C@H](C)Nc2nc(C)nc3cc(OC)c(OC)cc23)c1`, the remaining binding was 99% (cell-free assay; competition with immobilised ligand; 1 µM).
With `N[C@@H]1CCN(c2nccc(-c3cnn4ncccc34)n2)C1` the remaining binding was 94% (binding; 1 µM).
For `O=C(NC[C@@H]1[C@H]2CN(C(=O)OCc3cc(C(F)(F)F)cc(C(F)(F)F)c3)C[C@@H]12)c1ccc2[nH]nnc2c1`, the remaining binding was 85% (cell-free assay; competition with immobilised ligand; 1 µM).
For `CN(CCCC(F)(F)F)c1nccc(-c2cnn3ncccc23)n1`, the remaining binding was 99% (binding; 1 µM).
The remaining binding of `O=C(Nc1c[nH]nc1C(=O)NC1CCNCC1)c1cc(F)cc(F)c1` is reported as 100% (binding; competition with immobilised ligand; 1 µM).
